Results: ChEMBL document CHEMBL2331355, “Synthesis, structure activity relationship and mode of action of 3-substitutedphenyl-1-(2,2,8,8-tetramethyl-3,4,9,10-tetrahydro-2H,8H-pyrano[2,3-f]chromen-6-yl)-propenones as novel anticancer agents in human leukaemia HL-60 cells” (Eur J Med Chem, 2013)
Active and inactive are the calls of the source. The rule behind the calls is not given here.

Assays:
MCF7 [1] = assay: Growth inhibition of human MCF7 cells at 30 uM after 48 hrs by MTT assay; assay type: functional, cell-based
Summary of the method: (§1)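 Single-concentration MTT screen at 50 µM over 48 h in 96-well plates. Compounds giving >50% inhibition were rescreened at 30 µM. OD read at 570 nm, reference 620 nm. Result expressed as % growth inhibition versus untreated control. Mitomycin C, adriamycin or 5-fluorouracil used as positive controls. Mean ± SD of three independent experiments.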

HL-60 [2] = assay: Growth inhibition of human HL60 cells at 30 uM after 48 hrs by MTT assay; assay type: functional, cell-based; summary of the method: as §1
HL-60 [3] = assay: Cell cycle arrest in human HL60 cells assessed as accumulation of G0/G1 phase cells at 15 uM after 24 hrs by PI staining-based flow cytometric analysis (reference value: 48%); assay type: functional
HL-60 [4] = assay: Induction of apoptosis in human HL60 cells at 10 uM after 24 hrs by PI-staining based flow cytometric analysis (reference value: 0.7 %); assay type: functional
PC-3 [5] = assay: Growth inhibition of human PC3 cells at 50 uM after 48 hrs by MTT assay; assay type: functional; conditions: PC-3, 48 h, read-out: GI; summary of the method: as §1
HL-60 [6] = assay: Induction of apoptosis in human HL60 cells assessed as accumulation of sub-G0/G1 phase cells after 24 hrs by PI-staining based flow cytometric analysis; assay type: functional, cell-based
HL-60 [7] = assay: Cell cycle arrest in human HL60 cells assessed as S phase cells at 15 uM after 24 hrs by PI staining-based flow cytometric analysis (reference value: 49%); assay type: functional
PC-3 [8] = assay: Cytotoxicity against human PC3 cells after 48 hrs by MTT assay; assay type: functional, cell-based; conditions: PC-3, 48 h
Summary of the method: (§2)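 MTT assay in 96-well plates, 48 h exposure across 1–100 µM. OD read at 570 nm against a 620 nm reference. Untreated control OD taken as 100% viability. IC50 derived from the concentration–response curves. Mean ± SD, n = 8 wells, from three independent experiments.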

ASPC1 [9] = assay: Growth inhibition of human AsPC1 cells at 50 uM after 48 hrs by MTT assay; assay type: functional; conditions: ASPC1, 48 h, read-out: GI; summary of the method: as §1
HL-60 [10] = assay: Cell cycle arrest in human HL60 cells assessed as accumulation of G0/G1 phase cells at 5 uM after 24 hrs by PI staining-based flow cytometric analysis (reference value: 48%); assay type: functional
HL-60 [11] = assay: Cell cycle arrest in human HL60 cells assessed as G2/M phase cells at 10 uM after 24 hrs by PI staining-based flow cytometric analysis (reference value: 3%); assay type: functional
MDA-MB-435 [12] = assay: Growth inhibition of human MDA-MB-435 cells at 30 uM after 48 hrs by MTT assay; assay type: functional, cell-based; summary of the method: as §1
HL-60 [13] = assay: Cell cycle arrest in human HL60 cells assessed as decrease in S phase cells after 24 hrs by PI staining-based flow cytometric analysis; assay type: functional
HL-60 [14] = assay: Induction of apoptosis in human HL60 cells assessed as nuclear condensation after 24 hrs by Hoechst 33258 staining; assay type: functional, cell-based
Summary of the method: (§3)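 HL-60 cells (1 × 10⁶/2 ml) treated 24 h at 15 and 20 µM, pelleted at 300 g and washed. Stained with Hoechst 33258, then examined under an inverted fluorescence microscope (10×, UV excitation) for nuclear condensation, blebbing and apoptotic bodies.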

HL-60 [15] = assay: Cell cycle arrest in human HL60 cells assessed as G2/M phase cells at 20 uM after 24 hrs by PI staining-based flow cytometric analysis (reference value: 3%); assay type: functional
HL-60 [16] = assay: Induction of apoptosis in human HL60 cells assessed as nuclear blebbing after 24 hrs by Hoechst 33258 staining; assay type: functional, cell-based; summary of the method: as §3
HL-60 [17] = assay: Cell cycle arrest in human HL60 cells assessed as S phase cells at 20 uM after 24 hrs by PI staining-based flow cytometric analysis (reference value: 49%); assay type: functional
MIA PaCa-2 [18] = assay: Cytotoxicity against human MIAPaCa2 cells after 48 hrs by MTT assay; assay type: functional, cell-based; conditions: MIA PaCa-2, 48 h; summary of the method: as §2
HL-60 [19] = assay: Induction of apoptosis in human HL60 cells assessed as DNA fragmentation at 20 uM after 24 hrs by SDS-PAGE analysis; assay type: functional, cell-based; conditions: in the assay text read “agarose gel electrophoresis” for “SDS-PAGE analysis”
Summary of the method: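 HL-60 cells (2 × 10⁶/3 ml/well) treated at 20 µM for 24 h. Lysed, then digested with RNase (400 µg/ml, 37 °C, 90 min) and proteinase K (200 µg/ml, 50 °C, 1 h). DNA extracted with phenol/chloroform/isoamyl alcohol and alcohol-precipitated. Run on 1.8% agarose gel at 70 V for 1 h, stained with ethidium bromide, and scored for laddering.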

ASPC1 [20] = assay: Growth inhibition of human AsPC1 cells at 30 uM after 48 hrs by MTT assay; assay type: functional, cell-based; summary of the method: as §1
HL-60 [21] = assay: Induction of apoptosis in human HL60 cells at 20 uM after 24 hrs by PI-staining based flow cytometric analysis (reference value: 0.7 %); assay type: functional
PC-3 [22] = assay: Growth inhibition of human PC3 cells at 30 uM after 48 hrs by MTT assay; assay type: functional, cell-based; summary of the method: as §1
MDA-MB-435 [23] = assay: Growth inhibition of human MDA-MB-435 cells at 50 uM after 48 hrs by MTT assay; assay type: functional; conditions: MDA-MB-435, 48 h, read-out: GI; summary of the method: as §1
HL-60 [24] = assay: Cell cycle arrest in human HL60 cells assessed as accumulation of G0/G1 phase cells after 24 hrs by PI staining-based flow cytometric analysis; assay type: functional
HL-60 [25] = assay: Induction of apoptosis in human HL60 cells assessed as apoptotic bodies at 20 uM after 24 hrs by Hoechst 33258 staining; assay type: functional, cell-based; summary of the method: as §3
HL-60 [26] = assay: Cell cycle arrest in human HL60 cells assessed as G2/M phase cells at 15 uM after 24 hrs by PI staining-based flow cytometric analysis (reference value: 3%); assay type: functional
HL-60 [27] = assay: Cytotoxicity against human HL60 cells after 24 hrs by MTT assay; assay type: functional, cell-based; conditions: HL-60, 24 h
Summary of the method: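 HL-60 cells exposed 24 h to a range of concentrations, then MTT reduction measured. Untreated control OD taken as 100% viability; IC50 derived from the curve. Mean ± SD, n = 8 wells, three independent experiments.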

HL-60 [28] = assay: Cell cycle arrest in human HL60 cells assessed as G2/M phase cells at 5 uM after 24 hrs by PI staining-based flow cytometric analysis (reference value: 3%); assay type: functional
Caco-2 [29] = assay: Growth inhibition of human Caco2 cells at 50 uM after 48 hrs by MTT assay; assay type: functional; conditions: Caco-2, 48 h, read-out: GI; summary of the method: as §1
HL-60 [30] = assay: Cell cycle arrest in human HL60 cells assessed as S phase cells at 10 uM after 24 hrs by PI staining-based flow cytometric analysis (reference value: 49%); assay type: functional
HL-60 [31] = assay: Cell cycle arrest in human HL60 cells assessed as accumulation of G0/G1 phase cells at 10 uM after 24 hrs by PI staining-based flow cytometric analysis (reference value: 48%); assay type: functional
HL-60 [32] = assay: Induction of mitochondrial membrane potential loss in human HL60 cells at 20 uM after 24 hrs by rhodamine-123 staining method (reference value: 7%); assay type: functional
Summary of the method: (§4)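 HL-60 cells (1 × 10⁶/2 ml/well) treated 24 h at 15 or 20 µM, then incubated with rhodamine-123 (200 nM) for 40 min. Loss of dye uptake measured by flow cytometry. Camptothecin (4 µM, 6 h) as positive control. Representative of three experiments.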

MIA PaCa-2 [33] = assay: Growth inhibition of human MIAPaCa2 cells at 50 uM after 48 hrs by MTT assay; assay type: functional; conditions: MIA PaCa-2, 48 h, read-out: GI; summary of the method: as §1
HL-60 [34] = assay: Growth inhibition of human HL60 cells at 50 uM after 48 hrs by MTT assay; assay type: functional; conditions: HL-60, 48 h, read-out: GI; summary of the method: as §1
MCF7 [35] = assay: Growth inhibition of human MCF7 cells at 50 uM after 48 hrs by MTT assay; assay type: functional; conditions: MCF7, 48 h, read-out: GI; summary of the method: as §1
Caco-2 [36] = assay: Growth inhibition of human Caco2 cells at 30 uM after 48 hrs by MTT assay; assay type: functional, cell-based; summary of the method: as §1
MIA PaCa-2 [37] = assay: Growth inhibition of human MIAPaCa2 cells at 30 uM after 48 hrs by MTT assay; assay type: functional, cell-based; summary of the method: as §1
HL-60 [38] = assay: Cell cycle arrest in human HL60 cells assessed as S phase cells at 5 uM after 24 hrs by PI staining-based flow cytometric analysis (reference value: 49%); assay type: functional
HL-60 [39] = assay: Induction of mitochondrial membrane potential loss in human HL60 cells at 15 uM after 24 hrs by rhodamine-123 staining method (reference value: 7%); assay type: functional; summary of the method: as §4
HL-60 [40] = assay: Induction of apoptosis in human HL60 cells at 15 uM after 24 hrs by PI-staining based flow cytometric analysis (reference value: 0.7 %); assay type: functional
HL-60 [41] = assay: Cell cycle arrest in human HL60 cells assessed as accumulation of G0/G1 phase cells at 20 uM after 24 hrs by PI staining-based flow cytometric analysis (reference value: 48%); assay type: functional
HL-60 [42] = assay: Induction of apoptosis in human HL60 cells at 5 uM after 24 hrs by PI-staining based flow cytometric analysis (reference value: 0.7 %); assay type: functional
Caco-2 [43] = assay: Cytotoxicity against human Caco2 cells after 48 hrs by MTT assay; assay type: functional, cell-based; conditions: Caco-2, 48 h; summary of the method: as §2
HL-60 [44] = assay: Cell cycle arrest in human HL60 cells assessed as decrease in G2/M phase cells after 24 hrs by PI staining-based flow cytometric analysis; assay type: functional
PC-3 [45] = assay: Growth inhibition of human PC3 cells at 10 uM after 48 hrs by MTT assay; assay type: functional; conditions: PC-3, 48 h, read-out: GI
Summary of the method: (§5)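 MTT assay. Suspension or adherent cells were exposed to compound for 48 h. OD was read at 570 nm (reference 620 nm), with untreated control OD set as 100% viability. Results are percent growth inhibition, mean ± SD of three independent experiments.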

HL-60 [46] = assay: Growth inhibition of human HL60 cells at 10 uM after 48 hrs by MTT assay; assay type: functional; conditions: HL-60, 48 h, read-out: GI; summary of the method: as §5

CC1(C)CCc2cc(C(=O)/C=C/c3ccc(C#N)cc3)c3c(c2O1)CCC(C)(C)O3
growth inhibition (GI) (MCF7 [1]): Active | growth inhibition (GI) (HL-60 [2]): Active | Activity (HL-60 [3]): 73% | Activity (HL-60 [4]): 11% | inhibition of growth at 50 µM (PC-3 [5]): 76% | Activity (HL-60 [6]): Dose-dependent effect | Activity (HL-60 [7]): 23% | IC50 (PC-3 [8]): 7 µM | inhibition of growth at 50 µM (ASPC1 [9]): 48% | Activity (HL-60 [10]): 48% | Activity (HL-60 [11]): 5% | growth inhibition (GI) (MDA-MB-435 [12]): Active | Activity (HL-60 [13]): Dose-dependent effect | Activity (HL-60 [14]): Dose-dependent effect | Activity (HL-60 [15]): 3% | Activity (HL-60 [16]): Dose-dependent effect | Activity (HL-60 [17]): 9% | IC50 (MIA PaCa-2 [18]): 12 µM | Activity (HL-60 [19]): Active | growth inhibition (GI) (ASPC1 [20]): Active | Activity (HL-60 [21]): 71% | growth inhibition (GI) (PC-3 [22]): Active | inhibition of growth at 50 µM (MDA-MB-435 [23]): 88% | Activity (HL-60 [24]): Dose-dependent effect | Activity (HL-60 [25]): Active | Activity (HL-60 [26]): 4% | IC50 (HL-60 [27]): 16 µM | Activity (HL-60 [28]): 6% | inhibition of growth at 50 µM (Caco-2 [29]): 93% | Activity (HL-60 [30]): 39% | Activity (HL-60 [31]): 56% | Activity (HL-60 [32]): 61% | inhibition of growth at 50 µM (MIA PaCa-2 [33]): 76% | inhibition of growth at 50 µM (HL-60 [34]): 93% | inhibition of growth at 50 µM (MCF7 [35]): 78% | growth inhibition (GI) (Caco-2 [36]): Active | growth inhibition (GI) (MIA PaCa-2 [37]): Active | Activity (HL-60 [38]): 46% | Activity (HL-60 [39]): 49% | Activity (HL-60 [40]): 31% | Activity (HL-60 [41]): 88% | Activity (HL-60 [42]): 1% | IC50 (Caco-2 [43]): 12 µM | Activity (HL-60 [44]): Dose-dependent effect

O=c1[nH]cc(F)c(=O)[nH]1 [FLUOROURACIL]
inhibition of growth at 10 µM (PC-3 [45]): 72% | inhibition of growth at 10 µM (HL-60 [46]): 84%
